According to ChEMBL document CHEMBL3526146, “In vitro and in vivo metabolism and pharmacokinetics of BMS-562086, a potent and orally bioavailable corticotropin-releasing factor-1 receptor antagonist” (Drug Metab Dispos, 2012):

Tests used:
[1] = Apparent permeability from apical to basolateral side in human Caco2 cells; type: ADME, cell-based; conditions: Caco-2
Outline: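 Caco-2 cells (passage 50-60) were seeded at 60,000 cells/cm2 on polycarbonate Transwells and cultured 21-25 days. Transport buffer was HBSS with 2% DMA, pH 7.4. Compound was applied apically at 25 µM at 37°C. Only monolayers with TEER 400-500 Ω cm2 at start and end were used, with mannitol as an integrity probe. Papp = (dQ/dt)/(A×C0).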

[2] = Drug metabolism in human cryopreserved hepatocytes assessed as […] at 25 uM after 3 hrs by HPLC analysis; type: ADME, cell-based, Hepatocyte
[3] = Terminal half life in Sprague-Dawley rat at 5 mg/kg, po; type: ADME, organism-based; parameters: dose 5 mg/kg, route oral; conditions: in vivo, read-out: beta t1/2 (converted)
Outline: (§1)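 Male Sprague-Dawley rats (n=3 per route, 0.34–0.35 kg) with jugular cannulas, fasted about 18 h before and 4 h after dosing. IV dose of 1 mg/kg in 20% ethanol/saline; oral dose of 5 mg/kg by gavage in 0.5% methylcellulose. Plasma sampled 0–96 h and assayed by LC/MS/MS (LLOQ 1.00 ng/ml). Noncompartmental analysis.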

[4] = AUC (infinity) in Sprague-Dawley rat at 5 mg/kg, po; type: ADME, organism-based; parameters: time infinity, dose 5 mg/kg, route oral; conditions: plasma
Outline: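 Male Sprague-Dawley rats (n=3 per route, 0.34-0.35 kg, cannulated), fasted ~18 h pre-dose and 4 h post-dose. Dosing was 1 mg/kg IV bolus in 20% ethanol/saline via the jugular cannula, or 5 mg/kg oral gavage in 0.5% aqueous methylcellulose. Jugular blood was sampled 0-96 h. Plasma was assayed by validated LC/MS/MS (LLOQ 1.00 ng/ml), and AUC(INF) was derived by noncompartmental mixed log-linear trapezoidal analysis.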

Canis familiaris = experiment: Terminal volume of distribution in beagle dog at 1 mg/kg, iv; type: ADME, organism-based, Canis lupus familiaris; parameters: dose 1 mg/kg, route intravenous; conditions: in vivo
Outline: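 Male beagles (n=3, 10.1-12.7 kg), fasted ~15 h pre- and 4 h post-dose, given a 1 mg/kg IV bolus via saphenous vein catheter in N,N-dimethylacetamide:propylene glycol:water (1:7:2). Plasma drawn 0-96 h and assayed by LC/MS/MS. Noncompartmental analysis; Vz = CLp (dose/AUC(INF)) divided by elimination rate constant.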

Liver microsome = experiment: Drug metabolism in human liver microsomes assessed as DPH-123554 metabolite formation at 100 uM after 1 hr in presence of NADPH and ketoconazole; type: ADME
Serum [5] = experiment: Metabolic stability in dog serum after 3 hrs by equilibrium dialysis; type: ADME, cell-free, Canis lupus familiaris
Outline: (§2)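 Stability assessed in the serum samples from the equilibrium-dialysis setup: compound at final 12.8, 25.6 and 38.5 µM, dialysed against 134 mM phosphate buffer, pH 7.4, at 37°C with rotation at 20 rpm. Samples monitored for degradants over the 3-h incubation.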

[6] = Oral bioavailability in chimpanzee at 1 mg/kg; conditions: Pan troglodytes, in vivo
[7] = Drug metabolism in beagle dog hepatocytes assessed as decrease of compound level at 25 uM after 3 hrs by HPLC analysis; type: ADME, cell-based, Canis lupus familiaris, Hepatocyte; conditions: read-out: Drug metabolism
Outline: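 Mouse, rat, dog, monkey and human hepatocytes (trypan blue viability checked) at 1.0×10^6 cells/ml in Krebs-Henseleit buffer were incubated with 25 µM compound, in duplicate. Conditions were 37°C, 95/5 O2/CO2, orbital shaking, 3 h. 7-Ethoxycoumarin and 7-hydroxycoumarin (100 µM) served as positive controls, with a cell-free negative control. Reactions were quenched with ice-cold acetonitrile, then sonicated and centrifuged; supernatants were analysed by LC/MS/MS.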

[8] = Protein binding in rat serum after 3 hrs by equilibrium dialysis; type: ADME, cell-free; conditions: read-out: PB (converted)
Outline: (§3)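 Equilibrium dialysis of serum spiked to final 12.8, 25.6 and 38.5 µM against 134 mM phosphate buffer, pH 7.4, through a 10,000 Da cutoff membrane. Cells rotated at 20 rpm, 37°C, 3 h. Percent unbound taken as buffer concentration divided by serum concentration.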

[9] = Protein binding in human serum after 3 hrs by equilibrium dialysis; type: ADME, cell-free; conditions: read-out: PB (converted); outline: as §3
[10] = Terminal half life in beagle dog at 1 mg/kg, iv; type: ADME, organism-based, Canis lupus familiaris; parameters: dose 1 mg/kg, route intravenous; conditions: in vivo, read-out: beta t1/2 (converted)
Outline: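 Male beagle dogs (n=3), one-way IV/PO crossover with a one-week washout, fasted about 15 h before and 4 h after dosing. IV dose of 1 mg/kg as a saphenous bolus in N,N-dimethylacetamide:propylene glycol:water (1:7:2); PO dose of 5 mg/kg by gavage in 0.5% methylcellulose. Plasma sampled 0–96 h and assayed by LC/MS/MS (LLOQ 1.00 ng/ml). Noncompartmental analysis; CL = dose/AUC(INF) after IV; F from dose-normalized AUC ratio.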

[11] = Drug metabolism in mouse hepatocytes assessed as at 25 uM after 3 hrs by HPLC analysis
[12] = AUC (infinity) in beagle dog at 5 mg/kg, po; type: ADME, organism-based, Canis lupus familiaris; parameters: time infinity, dose 5 mg/kg, route oral; conditions: plasma
Outline: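 Male beagle dogs (n=3, 10.1-12.7 kg) in a one-way IV/PO crossover with one-week washout, fasted ~15 h pre-dose and 4 h post-dose. Dosing was 1 mg/kg IV bolus into the saphenous vein in DMA:propylene glycol:water (1:7:2), or 5 mg/kg gavage in 0.5% methylcellulose. Blood was sampled 0-96 h. Plasma was assayed by LC/MS/MS (LLOQ 1.00 ng/ml) with noncompartmental analysis; Cmax was observed directly.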

[13] = Drug metabolism in human cryopreserved hepatocytes assessed as 7-hydroxycoumarin formation at 25 uM after 3 hrs by HPLC analysis; type: ADME, cell-based, Hepatocyte
[14] = Terminal half life in Sprague-Dawley rat at 1 mg/kg, iv; type: ADME, organism-based; parameters: dose 1 mg/kg, route intravenous; conditions: in vivo, read-out: beta t1/2 (converted); outline: as §1
[15] = Drug metabolism in cynomolgus monkey cryopreserved hepatocytes assessed as 7-hydroxycoumarin formation at 25 uM after 3 hrs by HPLC analysis; type: ADME, cell-based, Macaca fascicularis, Hepatocyte
Serum [16] = experiment: Metabolic stability in rat serum after 3 hrs by equilibrium dialysis; type: ADME, cell-free; outline: as §2
[17] = Drug metabolism in bile duct-cannulated Sprague-Dawley rat urine assessed as DPH-123554 metabolite level at 30 mg/kg, po after 12 hrs by LC-MS/MS analysis; type: ADME, organism-based; parameters: dose 30 mg/kg, route oral; conditions: in vivo
Outline: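 Male bile-duct-cannulated Sprague-Dawley rats (n=3), fasted overnight, received 30 mg/kg by gavage in 0.5% methylcellulose. Urine and bile were collected 0-12 h and pooled by equal percentage weight across animals, then centrifuged. Supernatants were profiled by LC/MS/MS. Bile was also treated with β-glucuronidase in pH 4.8 acetate buffer, 37°C, 16 h.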

Papp A→B [1] [×10⁻⁶ cm/s] | Drug metabolism [2] | half-life [3] [h] | AUC(0-inf) [4] [µM·h] | Vz (Canis familiaris) [L/kg] | Drug metabolism (Liver microsome) | Stability (Serum [5]) | bioavailability [6] [%] | metabolised at 3 h, 25 µM [7] [%] | fraction unbound at 3 h [8] | fraction unbound at 3 h [9] | half-life [10] [h] | Drug metabolism [11] | AUC(0-inf) [12] [µM·h] | Drug metabolism [13] | half-life [14] [h] | Drug metabolism [15] | Stability (Serum [16]) | Drug metabolism [17] | SMILES
17 | metabolite_detected | 13.8 | 5.82 | 28.2 | metabolite_not_detected | Stable | 58.5 | 61 | 0.064 | 0.039 | 43.9 | metabolite_detected | 13 | metabolite_detected | 13.5 | metabolite_detected | Stable |  | CC[C@@H](C)Nc1nc(C)nc2c(-c3ccc(OC)nc3C)c(C)nn12 [PEXACERFONT]
 |  |  |  |  |  |  |  |  |  |  |  |  |  |  |  |  |  | metabolite_detected | CC[C@@H](C)Nc1nc(C)nc2c(-c3ccc(O)nc3C)c(C)nn12
